From ChEMBL document CHEMBL1154576, “Isolation, structure determination, and biological activity of Lyngbyabellin A from the marine cyanobacterium lyngbya majuscula” (J Nat Prod, 2000)
Values after ≈ are worked out from the molar mass of the structure shown. Active and inactive are the calls of the source. No cut-off for these calls is given here.

Tests used:
[1] = test system: A10; assay: Disruption of cytoskeleton in rat A10 cells assessed as neuron-like gross cellular morphology; type: functional, cell-based
In short: (§1)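 A-10 smooth muscle cells grown on glass coverslips in Basal Medium Eagle with 10% fetal calf serum, exposed to a range of concentrations or vehicle for 24 h. Microfilaments stained 45 min with 100 nM TRITC-phalloidin, chromatin stained with DAPI, and cells examined by fluorescence microscopy.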

[2] = organism: Mus musculus; assay: Toxicity in mouse assessed as lethal dose; type: organism-based; settings: in vivo
[3] = test system: M16; assay: Antitumor activity against mouse M16 cells at 1.2 to 1.5 mg/kg; type: functional, organism-based
In short: (§2)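 In vivo mice with murine colon adenocarcinoma C38 or mammary adenocarcinoma M16, dosed at sublethal levels of 1.2-1.5 mg/kg.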

[4] = test system: A10; assay: Disruption of cellular microfilament network in rat A10 cells at 0.01 to 5.0 ug/mL; type: functional, cell-based; in short: as §1
[5] = test system: A10; assay: Disruption of microtubules in rat A10 cells; type: functional, cell-based
[6] = test system: LoVo; assay: Cytotoxicity against human LoVo cells; type: functional, cell-based
[7] = test system: A10; assay: Induction of apoptosis in rat A10 cells assessed as apoptotic bodies at 0.01 ug/mL; type: functional, cell-based; in short: as §1
[8] = test system: KB; assay: Cytotoxicity against human KB cells; type: functional, cell-based
[9] = target: T1, DNA topoisomerase 1 (Homo sapiens) (UniProt P11387); assay: Inhibition of topoisomerase 1 at 5 ug/mL
T1 sequence (whole entry): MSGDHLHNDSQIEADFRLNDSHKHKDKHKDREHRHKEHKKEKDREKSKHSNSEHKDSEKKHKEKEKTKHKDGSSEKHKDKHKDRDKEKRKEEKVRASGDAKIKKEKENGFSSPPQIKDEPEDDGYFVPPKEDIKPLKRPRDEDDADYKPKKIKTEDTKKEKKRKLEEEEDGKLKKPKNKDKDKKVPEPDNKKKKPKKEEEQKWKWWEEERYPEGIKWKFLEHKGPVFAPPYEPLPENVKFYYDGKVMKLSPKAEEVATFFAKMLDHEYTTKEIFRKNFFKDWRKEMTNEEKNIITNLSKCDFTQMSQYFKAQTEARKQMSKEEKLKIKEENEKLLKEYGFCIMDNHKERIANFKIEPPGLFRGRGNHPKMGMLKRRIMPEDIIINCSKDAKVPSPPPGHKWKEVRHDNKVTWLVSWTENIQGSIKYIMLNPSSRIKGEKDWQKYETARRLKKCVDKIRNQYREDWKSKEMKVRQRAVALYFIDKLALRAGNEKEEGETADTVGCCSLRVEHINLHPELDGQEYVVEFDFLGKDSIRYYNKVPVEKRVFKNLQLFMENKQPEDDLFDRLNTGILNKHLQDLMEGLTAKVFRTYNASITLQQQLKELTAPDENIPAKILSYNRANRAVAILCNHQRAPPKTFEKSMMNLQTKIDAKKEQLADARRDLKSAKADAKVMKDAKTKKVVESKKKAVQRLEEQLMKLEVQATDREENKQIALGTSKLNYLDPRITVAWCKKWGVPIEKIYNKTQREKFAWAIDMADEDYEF

[10] = test system: MC-38; assay: Antitumor activity against mouse C38 cells at 1.2 to 1.5 mg/kg; type: functional, organism-based; in short: as §2
[11] = test system: A10; assay: Disruption of cytoskeleton in rat A10 cells assessed as cells with two nuclei; type: functional, cell-based; in short: as §1
[12] = target: T1, DNA topoisomerase 1 (Homo sapiens); assay: Inhibition of topoisomerase 1 at 10 ug/mL

## CC[C@H](C)[C@@H]1NC(=O)CNC(=O)c2csc(n2)[C@H](C(C)(C)O)OC(=O)C(C)(C)[C@H](CCCC(C)(Cl)Cl)OC(=O)c2csc1n2 [LYNGBYABELLIN A]
[1]
  Activity: Active
[2]
  Activity: 2.4 mg/kg
[3]
  Activity: inactive
[4]
  Activity: Active
[5]
  Activity: inactive
[6]
  IC50: 0.5 µg/mL (≈ 0.723 µM)
[7]
  Activity: Active
[8]
  IC50: 0.03 µg/mL (≈ 0.0434 µM)
[9]
  Activity: inactive
[10]
  Activity: inactive
[11]
  Activity: Active
[12]
  Activity: inactive
